Measurements published in ChEMBL document CHEMBL3045213, “Antifungal activity of thiophenes from Echinops ritro” (J Agric Food Chem, 2006).
pIC50: −log10 of the molar value. The source made the active and inactive calls. The rule behind the calls is not given here.

Tests used:
Colletotrichum fragariae [1] = assay: Antifungal activity against Colletotrichum fragariae after 48 hr by 96-well microtiter based microdilution method; assay type: functional, organism-based
Outline: (§1)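 Conidia from 7–10-day PDA cultures (24 °C, 12-h photoperiod) were counted photometrically from %T at 625 nm. Compounds were taken from 12 mM stocks in 95% ethanol, diluted 1:4 in MOPS-buffered RPMI, and tested at six final concentrations (1.55–50.0 µM) with incubation under the same growth conditions.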

[2] = system: Colletotrichum gloeosporioides; assay: Antifungal activity against Colletotrichum gloeosporioides after 72 hr by 96-well microtiter based microdilution method; assay type: functional, organism-based; outline: as §1
Colletotrichum acutatum [3] = assay: Antifungal activity against Colletotrichum acutatum after 72 hr by 96-well microtiter based microdilution method; assay type: functional, organism-based; outline: as §1
Phomopsis viticola [4] = assay: Antifungal activity against Phomopsis viticola after 72 hr by 96-well microtiter based microdilution method
Botrytis cinerea [5] = assay: Antifungal activity against Botryotinia fuckeliana after 72 hr by 96-well microtiter based microdilution method; assay type: functional, organism-based; outline: as §1
Phomopsis obscurans [6] = assay: Antifungal activity against Phomopsis obscurans after 72 hr by 96-well microtiter based microdilution method; assay type: functional, organism-based; conditions: Paraphomopsis obscurans; outline: as §1
Colletotrichum fragariae [7] = assay: Antifungal activity against Colletotrichum fragariae after 72 hr by 96-well microtiter based microdilution method; assay type: functional, organism-based; outline: as §1
Botrytis cinerea [8] = assay: Antifungal activity against Botryotinia fuckeliana after 48 hr by 96-well microtiter based microdilution method; assay type: functional, organism-based; outline: as §1
Colletotrichum acutatum [9] = assay: Antifungal activity against Colletotrichum acutatum after 48 hr by 96-well microtiter based microdilution method; assay type: functional, organism-based; outline: as §1
Phomopsis viticola [10] = assay: Antifungal activity against Phomopsis viticola after 48 hr by 96-well microtiter based microdilution method
Phomopsis obscurans [11] = assay: Antifungal activity against Phomopsis obscurans after 48 hr by 96-well microtiter based microdilution method; assay type: functional, organism-based; conditions: Paraphomopsis obscurans; outline: as §1
Fusarium oxysporum [12] = assay: Antifungal activity against Fusarium oxysporum after 48 hr by 96-well microtiter based microdilution method; assay type: functional, organism-based; outline: as §1
Fusarium oxysporum [13] = assay: Antifungal activity against Fusarium oxysporum after 72 hr by 96-well microtiter based microdilution method; assay type: functional, organism-based; outline: as §1
[14] = system: Colletotrichum gloeosporioides; assay: Antifungal activity against Colletotrichum gloeosporioides after 48 hr by 96-well microtiter based microdilution method; assay type: functional, organism-based; outline: as §1
Fusarium oxysporum [15] = assay: Growth inhibition of Fusarium oxysporum at 3 uM after 48 hr by 96-well microtiter based microdilution method; assay type: functional; conditions: read-out: GI
Outline: (§2)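 F. oxysporum conidia (photometric count, %T 625 nm) were tested in MOPS-buffered RPMI broth microdilution at final concentrations of 0.3, 3.0 and 30.0 µM, diluted from 12 mM ethanol stocks. Plates were incubated at 24 °C with a 12-h photoperiod, and A620 was read at 48 h. Mean percent growth inhibition was pooled from two experiments replicated in time.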

Colletotrichum fragariae [16] = assay: Growth inhibition of Colletotrichum fragariae at 3 uM after 48 hr by 96-well microtiter based microdilution method; assay type: functional, organism-based
Outline: (§3)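 Three-point broth microdilution used final concentrations of 0.3, 3.0 and 30.0 µM, diluted from 12 mM ethanol stocks into MOPS-buffered RPMI. Conidial inoculum was counted photometrically at 625 nm and incubated at 24 °C with a 12-h photoperiod. A620 was read at 48 h and converted to percent growth inhibition. Controls were inoculated broth wells and solvent wells without inoculum.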

Fusarium oxysporum [17] = assay: Growth inhibition of Fusarium oxysporum at 0.3 to 30 uM after 48 hr by 96-well microtiter based microdilution method; assay type: functional, organism-based
Outline: (§4)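 Conidia from 7-10-day-old PDA cultures adjusted photometrically (%T at 625 nm) to 1.0 × 10^6 conidia/mL. Compounds dissolved in 95% ethanol at 12 mM (stock) and diluted 1:4 with MOPS-buffered RPMI. Final concentrations were 0.3, 3.0, 30.0 µM in 96-well plates. Incubated at 24 °C with a 12-h photoperiod. Growth was read as absorbance at 620 nm at 48 h. Percent inhibition was pooled from two experiments replicated in time. Controls were broth+inoculum and solvent+broth wells.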

[18] = system: Colletotrichum gloeosporioides; assay: Growth inhibition of Colletotrichum gloeosporioides at 0.3 to 30 uM after 48 hr by 96-well microtiter based microdilution method; assay type: functional, organism-based; outline: as §4
Colletotrichum acutatum [19] = assay: Growth inhibition of Colletotrichum acutatum at 3 uM after 48 hr by 96-well microtiter based microdilution method; assay type: functional, organism-based; outline: as §3
[20] = system: Colletotrichum gloeosporioides; assay: Growth inhibition of Colletotrichum gloeosporioides at 3 uM after 48 hr by 96-well microtiter based microdilution method; assay type: functional; conditions: read-out: GI; outline: as §3
Fusarium oxysporum [21] = assay: Growth inhibition of Fusarium oxysporum at 0.3 uM after 48 hr by 96-well microtiter based microdilution method; assay type: functional; conditions: read-out: GI; outline: as §2
[22] = system: Colletotrichum gloeosporioides; assay: Growth inhibition of Colletotrichum gloeosporioides at 30 uM after 48 hr by 96-well microtiter based microdilution method; assay type: functional; conditions: read-out: GI; outline: as §4
Fusarium oxysporum [23] = assay: Growth inhibition of Fusarium oxysporum at 30 uM after 48 hr by 96-well microtiter based microdilution method; assay type: functional; conditions: read-out: GI; outline: as §4

Row | Compound | pIC50 (Colletotrichum fragariae [1]) | pIC50 [2] | pIC50 (Colletotrichum acutatum [3]) | pIC50 (Phomopsis viticola [4]) | pIC50 (Botrytis cinerea [5]) | pIC50 (Phomopsis obscurans [6]) | pIC50 (Colletotrichum fragariae [7]) | pIC50 (Botrytis cinerea [8]) | pIC50 (Colletotrichum acutatum [9]) | pIC50 (Phomopsis viticola [10]) | pIC50 (Phomopsis obscurans [11]) | pIC50 (Fusarium oxysporum [12]) | pIC50 (Fusarium oxysporum [13]) | pIC50 [14] | growth inhibition (GI) (Fusarium oxysporum [17]) | growth inhibition (GI) [18] | inhibition of growth at 30 µM [22] | inhibition of growth at 30 µM (Fusarium oxysporum [23]) | further results
1 | O=C1C2CC=CCC2C(=O)N1SC(Cl)(Cl)Cl (stereo not given) [CAPTAN] | > 5.80 | > 5.80 | 5.68 | 4.70 | > 5.80 | 5.41 | 5.68 | > 5.80 | > 5.80 | 4.74 | 5.62 | 5.66 | 5.24 | > 5.80 | – | – | – | – | –
2 | c1csc(-c2ccc(-c3cccs3)s2)c1 [ALPHA-TERTHIENYL] | 5.31 | > 5.80 | 5.28 | > 5.20 | < 4.30 | 5.02 | 5.05 | < 4.30 | 5.52 | > 5.20 | 5.14 | 5.30 | < 4.30 | > 5.80 | Active | Active | – | – | inhibition of growth at 3 µM (Fusarium oxysporum [15]): 98%; growth inhibition (GI) (Colletotrichum fragariae [16]): Active; growth inhibition (GI) (Colletotrichum acutatum [19]): Active; inhibition of growth at 3 µM [20]: 98%; inhibition of growth at 0.3 µM (Fusarium oxysporum [21]): 25%
3 | CC(C)CC(=O)OCCC#Cc1ccc(-c2cccs2)s1 | – | – | – | – | – | – | – | – | – | – | – | – | – | – | inactive | inactive | – | – | –
4 | CC(=O)OCC(C#Cc1ccc(-c2cccs2)s1)OC(C)=O (stereo not given) | – | – | – | – | – | – | – | – | – | – | – | – | – | – | inactive | inactive | – | – | –
5 | C(#C[C@@H]1CC[C@H]1C#Cc1ccc(-c2cccs2)s1)c1ccc(-c2cccs2)s1 | – | – | – | – | – | – | – | – | – | – | – | – | – | – | inactive | inactive | – | – | –
6 | C(#C[C@@H]1CC[C@@H]1C#Cc1ccc(-c2cccs2)s1)c1ccc(-c2cccs2)s1 | – | – | – | – | – | – | – | – | – | – | – | – | – | – | inactive | inactive | – | – | –
7 | C=CC#Cc1ccc(-c2cccs2)s1 | 4.55 | 4.99 | 4.55 | 4.66 | < 4.30 | < 4.30 | 4.34 | < 4.30 | 5.12 | 4.71 | < 4.30 | < 4.30 | < 4.30 | 5.38 | Active | Active | 96% | 96% | –
8 | CC#CC#Cc1ccc(C#CCCO)s1 | 5.36 | 5.22 | 4.72 | 5.40 | 4.39 | 4.87 | 4.90 | 4.53 | 5.46 | > 5.80 | 5.54 | 5.02 | 4.70 | 5.59 | Active | Active | 100% | 100% | –
9 | OCCC#Cc1ccc(-c2cccs2)s1 | – | – | – | – | – | – | – | – | – | – | – | – | – | – | Active | Active | – | – | –
10 | CC#CC#Cc1ccc(C#CC(Cl)COC(C)=O)s1 (stereo not given) | – | – | – | – | – | – | – | – | – | – | – | – | – | – | Active | Active | 81% | 82% | –
